According to publication PMC7564327 (Acta Pharmaceutica Sinica. B, 2020):

What was measured:
hOATP1B1 [1] = target: T1, hOATP1B1 (Homo sapiens, UniProt Q9Y6L6); assay: Inhibition of 3H-ES uptake in HEK293-hOATP1B1 cells; assay type: in vitro ADME; conditions: 100 μmol/L IPT, ISP; 100 μg/mL AD extract; substrate 3H-ES
T1 sequence (Q9Y6L6 1-691): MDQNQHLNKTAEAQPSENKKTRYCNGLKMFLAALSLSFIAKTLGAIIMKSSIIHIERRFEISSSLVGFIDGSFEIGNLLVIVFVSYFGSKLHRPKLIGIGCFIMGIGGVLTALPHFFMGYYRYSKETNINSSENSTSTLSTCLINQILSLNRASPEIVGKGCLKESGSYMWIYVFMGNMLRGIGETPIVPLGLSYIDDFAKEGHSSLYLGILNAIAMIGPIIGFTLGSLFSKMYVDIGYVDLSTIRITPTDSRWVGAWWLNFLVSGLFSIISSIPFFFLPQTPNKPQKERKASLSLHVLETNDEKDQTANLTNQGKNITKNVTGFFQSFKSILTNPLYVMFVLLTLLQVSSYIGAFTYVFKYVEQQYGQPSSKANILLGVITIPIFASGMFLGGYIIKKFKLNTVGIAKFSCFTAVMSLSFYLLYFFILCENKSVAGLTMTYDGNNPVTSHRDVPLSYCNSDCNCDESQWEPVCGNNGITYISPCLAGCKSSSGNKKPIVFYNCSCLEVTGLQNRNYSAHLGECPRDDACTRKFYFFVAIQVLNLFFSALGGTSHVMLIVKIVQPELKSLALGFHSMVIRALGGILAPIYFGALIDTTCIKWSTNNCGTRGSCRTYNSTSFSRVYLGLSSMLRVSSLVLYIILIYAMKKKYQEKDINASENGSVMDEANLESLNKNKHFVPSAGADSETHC
In short: (§1)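 HEK293 cells stably overexpressing the human transporter, grown in DMEM with 10% FBS and penicillin/streptomycin at 5% CO₂, then seeded in 24-well plates and used at confluence. Cells incubated at 37 °C for 2 min with 50 nmol/L ³H-estrone sulfate, with or without test compound or extract; final DMSO below 0.5%. Stopped by three cold DPBS washes, lysed in 0.1 mol/L NaOH, and counted by liquid scintillation (DPM).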

mice kidney slices = assay: In vitro uptake of TDE in mice kidney slices; assay type: in vitro ADME, Kunming mice; conditions: TDE 10 μmol/L
In short: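 Kunming mice (20–25 g, fasted 12 h) were anaesthetised with urethane, and kidney or liver was decapsulated into ice-cold oxygenated buffer at pH 7.5. Slices of about 30 mg were preincubated 5 min under carbogen at 4 or 37 °C. They were then incubated with 10 μmol/L test compound for 5, 10 or 30 min, with or without reference OAT1/OAT3 or OATP inhibitors or co-ingredients. Slices were then washed, blotted, weighed and homogenised, then extracted with methanol and an internal standard for HPLC–MS.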

hOAT1 = target: T2, hOAT1 (Homo sapiens, UniProt Q4U2R8); assay: Inhibition of 14C-PAH uptake in MDCK-hOAT1 cells; assay type: in vitro ADME; conditions: for inhibition of the activity of hOAT1: 100 μmol/L IPT, ISP, 100 μg/mL AD extract, substrate 14C-PAH
T2 sequence (Q4U2R8 1-563): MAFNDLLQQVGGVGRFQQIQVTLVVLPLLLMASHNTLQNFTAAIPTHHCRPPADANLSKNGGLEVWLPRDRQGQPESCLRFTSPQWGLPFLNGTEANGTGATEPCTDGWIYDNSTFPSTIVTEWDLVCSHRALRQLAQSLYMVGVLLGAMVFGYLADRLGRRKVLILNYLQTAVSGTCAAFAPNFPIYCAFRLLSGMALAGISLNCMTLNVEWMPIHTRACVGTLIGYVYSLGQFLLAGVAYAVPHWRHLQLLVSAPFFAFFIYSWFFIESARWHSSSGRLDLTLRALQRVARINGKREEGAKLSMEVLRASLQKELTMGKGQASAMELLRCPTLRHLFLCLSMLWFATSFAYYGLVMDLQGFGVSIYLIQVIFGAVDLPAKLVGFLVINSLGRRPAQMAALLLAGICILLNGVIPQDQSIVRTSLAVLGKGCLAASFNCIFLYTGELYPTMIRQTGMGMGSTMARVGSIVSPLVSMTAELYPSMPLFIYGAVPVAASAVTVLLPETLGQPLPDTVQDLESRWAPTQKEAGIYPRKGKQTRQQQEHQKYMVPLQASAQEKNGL
In short: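 Test compounds were made as DMSO stocks (20 mmol/L, or 10 mg/mL for extract) and diluted in PBS to a final DMSO below 0.5%. Cells were exposed at 37 °C to probe plus or minus test compound. The probe was 5 μmol/L ¹⁴C-PAH for 5 min (hOAT1) or 50 nmol/L ³H-estrone sulfate for 2 min (hOAT3, hOATP2B1). Screens used 100 μmol/L (extract 100 mg/L); IC50 came from varied concentrations. Cells were then given three cold DPBS washes, lysed in 0.1 mol/L NaOH and read by scintillation counting. Data are mean ± SD, n = 3.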

[2] = Tissue distribution of TDE in mice; conditions: oral 20 mg/kg TDE with 20 mg/kg IPT, 20 mg/kg ISP or 200 mg/kg AD extract, 1, 2 and 4 h; for accumulation of TDE in kidney vs TDE alone / accumulation of TDE in liver vs TDE alone: P < 0.05
hOATP1B3 = target: T3, hOATP1B3 (Homo sapiens, UniProt Q9NPD5); assay: Inhibition of 3H-ES uptake in HEK293-hOATP1B3 cells; assay type: in vitro ADME; conditions: 100 μmol/L IPT, ISP; 100 μg/mL AD extract; substrate 3H-ES
T3 sequence (Q9NPD5 1-702): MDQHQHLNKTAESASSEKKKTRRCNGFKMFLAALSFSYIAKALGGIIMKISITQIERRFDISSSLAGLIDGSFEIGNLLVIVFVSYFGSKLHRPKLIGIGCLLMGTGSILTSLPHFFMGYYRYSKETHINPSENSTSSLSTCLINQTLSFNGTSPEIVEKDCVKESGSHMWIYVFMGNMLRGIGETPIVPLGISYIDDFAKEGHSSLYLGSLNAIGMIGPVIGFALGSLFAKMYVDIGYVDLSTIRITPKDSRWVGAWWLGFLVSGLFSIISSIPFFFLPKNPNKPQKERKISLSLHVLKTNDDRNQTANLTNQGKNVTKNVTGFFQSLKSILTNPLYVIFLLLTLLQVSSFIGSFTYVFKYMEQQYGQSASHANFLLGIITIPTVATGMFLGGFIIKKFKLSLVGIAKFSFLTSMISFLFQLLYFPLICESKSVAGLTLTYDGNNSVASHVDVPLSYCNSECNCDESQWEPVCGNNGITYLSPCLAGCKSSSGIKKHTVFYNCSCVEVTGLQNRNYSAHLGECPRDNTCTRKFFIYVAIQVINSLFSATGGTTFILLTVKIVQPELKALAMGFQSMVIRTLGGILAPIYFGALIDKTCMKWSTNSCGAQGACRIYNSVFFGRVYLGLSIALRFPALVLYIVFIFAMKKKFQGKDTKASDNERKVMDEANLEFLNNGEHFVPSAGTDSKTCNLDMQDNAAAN
In short: as §1

hOATP1B1 [3] = target: T1, hOATP1B1; assay: Cellular uptake and kinetics in HEK293-hOATP1B1 vs Mock cells; assay type: in vitro ADME; conditions: 100 μmol/L

Row | SMILES | inhibition to hOATP1B1 (hOATP1B1 [1]) | effect on the uptake of TDE in kidney slices (mice kidney slices) | IC50 (hOAT1) [µM] | inhibition of the activity of hOAT1 (hOAT1) | concentration of TDE in blood vs TDE alone [2] | concentration of TDE in brain vs TDE alone [2] | accumulation of TDE in kidney vs TDE alone [2] | accumulation of TDE in liver vs TDE alone [2] | inhibition to hOATP1B3 (hOATP1B3) | accumulation in hOATP1B1-overexpressed cell lines compared to wild type (hOATP1B1 [3])
1 | CC(C)=CCOc1c2occc2cc2ccc(=O)oc12 [IPT, imperatorin] | weak or no inhibition | significant inhibition | 31.7 | significantly inhibited | significantly enhanced | significantly enhanced | significantly decreased | significantly decreased | weak or no inhibition | could largely accumulate
2 | CC(C)=CCOc1c2ccoc2cc2oc(=O)ccc12 [ISP, isoimperatorin] | weak or no inhibition | significant inhibition | 26.8 | significantly inhibited | significantly enhanced | significantly enhanced | significantly decreased | significantly decreased | weak or no inhibition | could largely accumulate
